Data published in article PMC7686626 (The Journal of International Medical Research, 2020).

Assays:
[1] = Stability of QC samples of the analytes in rat plasma; assay type: in vitro ADME; details: storage conditions of Table 5
Method in brief: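 Rat plasma QC samples at low, middle and high levels (n = 6 each) were held 4 h at room temperature, 24 h at 4°C, three freeze/thaw cycles (−80°C to room temperature) or 45 days at −80°C. Samples were protein-precipitated with taxol internal standard and run by HPLC–MS/MS SRM. A deviation within ±15% was taken as stable.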

[2] = Pharmacokinetics study in rats after oral administration of HQCF extract; assay type: in vivo, rat; details: for AUC(0-inf) / AUC(0-t) / Cmax / Tmax / half-life: male, Sprague-Dawley, rat, plasma, po, 1526.5 mg/kg; for shape of the plasma concentration–time curve: rats, after HQCF extract administration
Method in brief: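 Male Sprague–Dawley rats (200 ± 20 g), acclimatised 7 days, fasted 12 h; n = 6 given extract water solution (0.2 g·mL−1) by gavage. Blood (~250 µL) from ophthalmic vein at 0–24 h; plasma spun at 16,060 × g, 10 min, 4°C. Plasma protein-precipitated with taxol internal standard; C18 gradient HPLC–ESI-MS/MS in SRM mode. Non-compartmental analysis; mean ± SD.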

[3] = Short-term stability of stock solutions at room temperature; assay type: physicochemical; details: stock solution in methanol, room temperature for 6 hours
Method in brief: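 Stock solutions (2.0 mg·mL−1 in methanol) of each analyte and the taxol internal standard were held 6 hours at room temperature and then assayed by the validated HPLC–MS/MS method. A deviation within ±15% was taken as stable.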

Degradation in rat plasma under different experimental conditions [1]	AUC(0-inf) [2]	AUC(0-t) [2]	Cmax [2]	Tmax [2]	half-life [2]	shape of the plasma concentration–time curve [2]	Stock solution stability, accuracy [3]	Structure (SMILES)
no significant degradation	1830 ± 416 ng·h/mL	1680 ± 342 ng·h/mL	247 ± 32.3 ng/mL	1.5 ± 0.4 h	6.28 ± 2.5 h	double-peak absorption phases	90.2%	COc1ccc(-c2coc3cc(O)ccc3c2=O)cc1O [CA, calycosin]
							102.4%	CC(=O)O[C@H]1C(=O)[C@@]2(C)[C@H]([C@H](OC(=O)c3ccccc3)[C@]3(O)C[C@H](OC(=O)[C@H](O)[C@@H](NC(=O)c4ccccc4)c4ccccc4)C(C)=C1C3(C)C)[C@]1(OC(C)=O)CO[C@@H]1C[C@@H]2O [IS, Taxol, reference compound]
no significant degradation	762 ± 281 ng·h/mL	410 ± 92.3 ng·h/mL	117 ± 31.5 ng/mL	1.2 ± 0.6 h	6.94 ± 2.8 h	double-peak absorption phases	105.4%	C[C@@]12C[C@@]3(O)O[C@@H](O1)[C@]1(COC(=O)c4ccccc4)[C@H]3C[C@@]12O[C@@H]1O[C@H](CO)[C@@H](O)[C@H](O)[C@H]1O [PA, paeoniflorin]
